Source: ChEMBL document CHEMBL6182837, “Discovery and biological evaluation of nitrofuranyl-pyrazolopyrimidine hybrid conjugates as potent antimicrobial agents targeting Staphylococcus aureus and methicillin-resistant S. aureus” (RSC Med Chem, 2025)
Converted amounts (≈) assume the structure as drawn. The source made the active and inactive calls. The calls are words filed in the database; no cut-off is given here.

What was measured:
Staphylococcus aureus [1] = assay: Induction of morphological disruption in methicillin-resistant Staphylococcus aureus ATCC 15187 incubated for 2 to 6 hrs by SEM analysis; assay type: functional, organism-based; details: time 2-6 hrs
Method in brief: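 Bacteria incubated for 2 h and 6 h at 1×, 2× and 4× MIC, with vancomycin and daptomycin at 1× and 2× MIC and untreated cells; cell morphology imaged by scanning electron microscopy.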

Staphylococcus aureus [2] = assay: Antibacterial activity against Staphylococcus aureus SA-K2192 overexpressing TetK by Alamar blue staining based analysis; assay type: functional
Staphylococcus aureus [3] = assay: Antibacterial activity against Ciprofloxacin-sensitive Staphylococcus aureus […] by Alamar blue staining based analysis; assay type: functional
[4] = Hemolytic activity in rabbit erythrocytes up to 200 ug/ml incubated for 4 hrs by absorbance based assay; assay type: toxicity, cell-based, Oryctolagus cuniculus; details: erythrocyte, dose < 200 µg/ml
Staphylococcus aureus [5] = assay: Antibacterial activity against Staphylococcus aureus ATCC 29213 infected in mouse RAW264.7 cells assessed as bacterial eradication by colony counting method; assay type: functional, organism-based
Method in brief: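 RAW 264.7 macrophages infected with S. aureus, then treated with compound at multiples of MIC non-toxic to the cells; intracellular bacterial load enumerated as CFU ml−1; vancomycin comparator; one-way ANOVA versus infection control.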

Staphylococcus aureus [6] = assay: Inhibition of biofilm formation of methicillin-resistant Staphylococcus aureus ATCC 15187 incubated for 27 hrs by absorbance based method; assay type: functional, organism-based
Staphylococcus aureus [7] = assay: Antibacterial activity against methicillin-resistant Staphylococcus aureus ATCC 15187 infected in mouse RAW264.7 cells assessed as bacterial eradication by colony counting method based microdilution method; assay type: functional, organism-based
Method in brief: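 RAW 264.7 macrophages infected with MRSA, then treated at multiples of MIC non-toxic to the cells, with vancomycin control; intracellular bacterial load counted as CFU ml−1; compared with infection control by one-way ANOVA.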

[8] = Terminal half life in male Balb/c mouse at 30 mg/kg, po by LC-MS/MS analysis; assay type: ADME, organism-based; details: in vivo, read-out: beta t1/2 (converted)
Method in brief: (§1)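 Balb/c mice dosed 1 mg kg−1 intravenously or 30 mg kg−1 orally (2.5 mg kg−1 oral also given); plasma PK parameters derived.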

Staphylococcus aureus [9] = assay: Bactericidal activity against methicillin-resistant Staphylococcus aureus ATCC 15187 assessed as reduction in bacterial count incubated for 2 to 24 hrs by time-kill assay; assay type: functional, organism-based; details: time 2-24 hrs
[10] = Lipophilicity, logD of compound; assay type: physicochemical; details: octanol/water
Staphylococcus aureus [11] = assay: Synergistic antibacterial activity against methicillin-resistant Staphylococcus aureus ATCC 15187 assessed as fractional inhibitory concentration index at 0.075 ug/ml incubated up to 24 hrs in presence of rifampicin by checkerboard analysis; assay type: functional; details: dose 0.075 µg/ml
Method in brief: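 Checkerboard microdilution in cation-adjusted MHB, done per CLSI. The compound and partner antibiotic were dissolved in DMSO. The antibiotic was serially diluted across the plate and the compound was twofold serially diluted into the wells to make the combinations. Each well received 0.1 ml of inoculum, a 0.5 McFarland suspension (1.5 × 10^8 CFU ml−1) diluted 1:100 in MHB. Plates were incubated 24 h at 37 °C, then read with Alamar blue (0.04%). FIC index was calculated.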

[12] = Cytotoxicity in human HepG2 cells incubated for 24 hrs by MTT assay; assay type: toxicity, cell-based
Method in brief: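 HepG2 cells, 1 × 10^4 per well in DMEM/10% FBS, 24 h attachment; compounds 200 to 0.19 μg ml−1 for 24 h at 37 °C, 5% CO2; MTT 2.5 mg ml−1 for 3 h, formazan in DMSO, OD 570 nm; doxorubicin 10 μM control.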

[13] = Clearance in male Balb/c mouse at 1 mg/kg, iv by LC-MS/MS analysis; assay type: ADME, organism-based; details: in vivo; method in brief: as §1
[14] = Terminal half life in male Balb/c mouse at 1 mg/kg, iv by LC-MS/MS analysis; assay type: ADME, organism-based; details: in vivo, read-out: beta t1/2 (converted)
Method in brief: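 Balb/c mice dosed intravenously at 1 mg kg−1; plasma pharmacokinetic profile analysed for half-life, C0, AUC0−t and clearance.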

Staphylococcus aureus [15] = assay: Disruption of cell membrane integrity in methicillin-resistant Staphylococcus aureus ATCC 15187 assessed as red fluorescence at 1 to 2 times MIC incubated for 2.5 hrs by DAPI/PI staining based fluorescence microscopy; assay type: functional, organism-based
Method in brief: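 Bacteria treated at 1× and 2× MIC, with vancomycin 2× MIC as control and an untreated blank; stained with DAPI (all cells) and propidium iodide (membrane-damaged cells); imaged by fluorescence microscopy, red PI signal taken as membrane damage.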

[16] = Tmax in male Balb/c mouse at 30 mg/kg, po by LC-MS/MS analysis; assay type: ADME, organism-based; details: in vivo; method in brief: as §1
Staphylococcus aureus [17] = assay: Antibacterial activity against methicillin-resistant Staphylococcus aureus ATCC 15187 infected in male Balb/c/c mouse assessed as reduction in bacterial load in kidney at 50 to 100 mg/kg measured after 24 hrs by colony counting method; assay type: functional, organism-based; details: dose 50-100 mg/kg
Method in brief: (§2)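 Mouse peritonitis model: 0.1 ml MRSA suspension (10^8 CFU ml−1) given intraperitoneally; treatment intraperitoneal at 50 or 100 mg kg−1 at 2 and 5 h post-infection, with saline and vancomycin (50 mg kg−1) controls; killed at 24 h; kidney and lung homogenates plated on Mueller–Hinton agar with 20 μg ml−1 ciprofloxacin, 24 h; CFU ml−1; unpaired t-test.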

[18] = Cmax in male Balb/c mouse at 30 mg/kg, po by LC-MS/MS analysis; assay type: ADME, organism-based; details: in vivo; method in brief: as §1
Staphylococcus aureus [19] = assay: Induction of resistance development in methicillin-resistant Staphylococcus aureus ATCC 15187 at 0.5 MIC measured after […]; assay type: functional, organism-based; details: 0.5 M
Method in brief: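 Bacteria serially passaged under sublethal drug exposure over 20 days, with MIC redetermined at each passage; vancomycin and norfloxacin as controls.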

Staphylococcus aureus [20] = assay: Induction of morphological disruption in Staphylococcus aureus ATCC 29213 incubated for 2 to 6 hrs by SEM analysis; assay type: functional, organism-based; details: time 2-6 hrs
Method in brief: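 S. aureus incubated 2 h and 6 h with compound at 1×, 2×, 4× MIC, imaged by scanning electron microscopy; untreated, vancomycin and daptomycin (1×, 2× MIC) controls.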

[21] = Protein binding in plasma (unknown origin); assay type: ADME, cell-free
[22] = AUC (0 to t) in male Balb/c mouse at 30 mg/kg, po by LC-MS/MS analysis; assay type: ADME, organism-based; details: in vivo; method in brief: as §1
Staphylococcus aureus [23] = assay: Bacteriostatic activity against Staphylococcus aureus ATCC 29213 assessed as reduction in bacterial count at MIC incubated for 2 to 24 hrs by time-kill assay; assay type: functional; details: time 2-24 hrs
Staphylococcus aureus [24] = assay: Antibacterial activity against methicillin-resistant Staphylococcus aureus ATCC 15187 infected in male Balb/c/c mouse assessed as reduction in bacterial load in lung at 50 to 100 mg/kg measured after 24 hrs by colony counting method; assay type: functional, organism-based; details: dose 50-100 mg/kg; method in brief: as §2
[25] = C0 in male Balb/c mouse at 1 mg/kg, iv by LC-MS/MS analysis; assay type: ADME, organism-based; details: in vivo; method in brief: as §1
Staphylococcus aureus [26] = assay: Disruption of pre-formed biofilms of Staphylococcus aureus ATCC 29213 at 4 to 6 times MIC incubated for 24 hrs by absorbance based method relative to control; assay type: functional
[27] = AUC (0 to infinity) in male Balb/c mouse at 30 mg/kg, po by LC-MS/MS analysis; assay type: ADME, organism-based; details: in vivo; method in brief: as §1
[28] = Efflux ratio of permeability across basal to apical side over apical to basal side in human Caco-2 cells; assay type: ADME, cell-based
Staphylococcus aureus [29] = assay: Antibacterial activity against Staphylococcus aureus SA-1199B overexpressing NorA by Alamar blue staining based analysis; assay type: functional

Compound: CCCc1nn(C)c2c(Nc3ccc(O)cc3)nc(-c3ccc([N+](=O)[O-])o3)nc12
- Activity (Staphylococcus aureus [1]): Active
- MIC (Staphylococcus aureus [2]): 0.3 µg/mL (≈ 0.761 µM)
- MIC (Staphylococcus aureus [3]): 0.3 µg/mL (≈ 0.761 µM)
- Activity [4]: Non-toxic
- Activity (Staphylococcus aureus [5]): Dose-dependent-effect
- inhibition (Staphylococcus aureus [6]): Dose-dependent-effect
- Activity (Staphylococcus aureus [7]): Dose-dependent-effect
- half-life [8]: 21 min
- Activity (Staphylococcus aureus [9]): Dose-dependent-effect
- logD [10]: 2.92
- fractional inhibitory concentration index (FICI) (Staphylococcus aureus [11]): 0.5
- IC50 at 24 h [12]: > 50 µg/mL
- clearance [13]: 176 mL/min/kg
- half-life [14]: 30 min
- Activity (Staphylococcus aureus [15]): Active
- Tmax [16]: 30 min
- Activity (Staphylococcus aureus [17]): Active; Significantly Greater Effect Was Observed At 50 Mg/Kg Compared To Vancomycin
- Cmax [18]: 2010 ng/mL
- Activity (Staphylococcus aureus [19]): inactive
- Activity (Staphylococcus aureus [20]): Active
- PPB [21]: 99.1%
- AUC(0-t) [22]: 3150 ng·h/mL
- Activity (Staphylococcus aureus [23]): <3 log10CFU
- Activity (Staphylococcus aureus [24]): Active; Significantly Lesser Effect Was Observed At 50 To 100 Mg/Kg Compared To Vancomycin
- C0 [25]: 552 ng/mL
- Activity (Staphylococcus aureus [26]): 30%
- AUC(0-inf) [27]: 3150 ng·h/mL
- efflux ratio [28]: 1.3
- MIC (Staphylococcus aureus [29]): 0.6 µg/mL (≈ 1.52 µM)
